In PMC4257110 (International Journal of Nanomedicine, 2014):
≈ marks a conversion by molar mass, not a printed value.

Columns and labels:
[1] = Pharmacokinetics of TS IIA, Sal B and PNS; format: in vivo, guinea pigs; conditions: RW administration, NPs versus compound solution, not dose-normalised
Procedure, shortened: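 Guinea pigs (250–300 g; 78, two groups) received round-window dosing of loaded PLGA NPs (12.43 μg/kg TS IIA, 766.38 μg/kg Sal B, 1.05/2.08/2.31 mg/kg R1/Rg1/Rb1) or solution in ethanol/glycerol/PEG 400 2:1:2 (0.73, 8, 3.13/4.38/3.82 mg/kg); saline blank. At 0.17–36 h under anesthesia, perilymph was drawn through the RWM and plasma taken from cardiac blood. Acetic ether (TS IIA, Sal B) or methanol (PNS) extraction, HPLC; n=3.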

[2] = In vitro release of TS IIA, Sal B and PNS from PLGA NPs and of free drugs; format: physicochemical; conditions: saline containing 0.2% SDS, dialysis, 37°C; for released from NPs: PLGA NPs loaded with TS IIA, Sal B, PNS, within 72 hours; for free drug released: free drugs (control), first 6 hours
Procedure, shortened: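 Dialysis release: a sealed bag with sample dispersed in 2.0 mL saline plus 0.2% (w/v) SDS was immersed in 30 mL of the same medium at 37°C with horizontal shaking at 100 rpm. 1 mL of medium was withdrawn at set intervals and drug content measured by HPLC.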

[3] = format: physicochemical; conditions: PLGA NPs loaded with TS IIA, Sal B, PNS; PLGA L:G 50:50; RP-HPLC
Procedure, shortened: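 Free drug: a dialysis bag (8–14 kDa cutoff) holding 2 mL saline with 0.2% SDS was placed in 25 mL nanosuspension for 12 h, and the bag contents were assayed by HPLC. Total drug: 1 mL nanosuspension dissolved in acetonitrile, extracted with methanol, 0.22-μm filtered. C18 column, 25°C, acetonitrile/0.05% phosphoric acid gradient, 1.0 mL/min, 203 nm (PNS) or 280 nm (TS IIA, Sal B). EE calculated from free and total drug.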

[4] = Maximum solubility in mixed solvents; format: physicochemical; conditions: mixed solvents (ethanol/glycerol/PEG 400 = 2:1:2), organic solvent or mixture
[5] = format: in vivo, guinea pigs
[6] = In vitro release of coumarin-6 from PLGA NPs; format: physicochemical; conditions: PBS (pH 7.4), 72 hours, 37°C
Procedure, shortened: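 A dialysis bag holding 3.0 mL nanosuspension plus 2.0 mL PBS pH 7.4 sat in 15 mL PBS pH 7.4 at 37°C, stirred at 100 rpm. At set time points 1 mL of medium was withdrawn and replaced with fresh medium, and coumarin-6 was quantified by HPLC.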

[7] = PL, guinea pigs, RW administration, NPs versus solution

| Molecule | AUC0–t in the PL, NPs greater compared with compound solution [1] | Cmax in the PL, NPs higher compared with compound solution [1] | released from NPs [2] | free drug released [2] | entrapment efficiency of the NPs [3] | solubility [4] | AUC0–t in PL, NPs higher than coumarin-6 solution [5, 7] | Cmax in PL, NPs higher than coumarin-6 solution [5, 7] | time up to which coumarin-6 was found in the PL ([5]; RW administration of coumarin-6 NPs) | time after which no coumarin-6 was detected in PL ([5]; RW administration of coumarin-6 solution) | coumarin-6 detected in the plasma ([5]; plasma of several guinea pigs, RW administration of coumarin-6 NPs or solution) | in vitro cumulative release of coumarin-6 from the NPs [6] |
| --- | --- | --- | --- | --- | --- | --- | --- | --- | --- | --- | --- | --- |
| CC(C)=CCC[C@](C)(O[C@@H]1O[C@H](CO)[C@@H](O)[C@H](O)[C@H]1O)[C@H]1CC[C@]2(C)[C@@H]1[C@H](O)C[C@@H]1[C@@]3(C)CC[C@H](O)C(C)(C)[C@@H]3[C@@H](O[C@@H]3O[C@H](CO)[C@@H](O)[C@H](O)[C@H]3O[C@@H]3OC[C@@H](O)[C@H](O)[C@H]3O)C[C@]12C [R1, notoginsenoside R1] | 4.0 fold | 14.4 fold | completely released | > 79% | 37.87% | – | – | – | – | – | – | – |
| CC(C)=CCC[C@](C)(O[C@@H]1O[C@H](CO[C@@H]2O[C@H](CO)[C@@H](O)[C@H](O)[C@H]2O)[C@@H](O)[C@H](O)[C@H]1O)[C@H]1CC[C@]2(C)[C@@H]1[C@H](O)C[C@@H]1[C@@]3(C)CC[C@H](O[C@@H]4O[C@H](CO)[C@@H](O)[C@H](O)[C@H]4O[C@@H]4O[C@H](CO)[C@@H](O)[C@H](O)[C@H]4O)C(C)(C)[C@@H]3CC[C@]12C [Rb1, ginsenoside Rb1] | 7.1 fold | 16.7 fold | 76.0% | > 79% | 93.56% | – | – | – | – | – | – | – |
| CC(C)=CCC[C@](C)(O[C@@H]1O[C@H](CO)[C@@H](O)[C@H](O)[C@H]1O)[C@H]1CC[C@]2(C)[C@@H]1[C@H](O)C[C@@H]1[C@@]3(C)CC[C@H](O)C(C)(C)[C@@H]3[C@@H](O[C@@H]3O[C@H](CO)[C@@H](O)[C@H](O)[C@H]3O)C[C@]12C [Rg1, ginsenoside Rg1] | 3.1 fold | 10.0 fold | 76.2% | > 79% | 44.98% | – | – | – | – | – | – | – |
| Cc1coc2c1C(=O)C(=O)c1c-2ccc2c1CCCC2(C)C [TS IIA, tanshinone IIA] | – | – | 23.6% | > 79% | 91.81% | 1830 µg/mL (≈ 6.22 mM) | – | – | – | – | – | – |
| CCN(CC)c1ccc2cc(-c3nc4ccccc4s3)c(=O)oc2c1 [coumarin-6] | – | – | – | – | – | – | 4.7 fold | 10.9 fold | up to 96 hours | 36 h | An infinitesimal amount | < 2% |
| salvianolic acid B [Sal B] | – | – | 93.0% | > 79% | 92.88% | – | – | – | – | – | – | – |
